Results as given in ChEMBL document CHEMBL4270544, “Design, synthesis and biological evaluation of a novel tubulin inhibitor 7a3 targeting the colchicine binding site” (Eur J Med Chem, 2018).
Active and inactive are the calls of the source. The rule behind the calls is not given here.

What was measured:
MDA-MB-231 = test: Antiproliferative activity against human MDA-MB-231 cells after 72 hrs by CCK8 assay; format: functional, cell-based; conditions: MDA-MB-231, 72 h
Method in brief: (§1)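 CCK-8 proliferation assay with CA-4 as positive control. IC50 is the concentration giving 50% inhibition of proliferation. Mean ± SEM from three independent experiments.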

A549 = test: Antiproliferative activity against human A549 cells after 72 hrs by CCK8 assay; format: functional, cell-based; conditions: A549, 72 h; method in brief: as §1
MCF7 = test: Antiproliferative activity against human MCF7 cells after 72 hrs by CCK8 assay; format: functional, cell-based; conditions: MCF7, 72 h; method in brief: as §1
HeLa = test: Antiproliferative activity against human HeLa cells after 72 hrs by CCK8 assay; format: functional, cell-based; method in brief: as §1
SK-OV-3 [1] = test: Antiproliferative activity against human SKOV3 cells after 72 hrs by CCK8 assay; format: functional, cell-based; conditions: SK-OV-3, 72 h; method in brief: as §1
CT26 = test: Antiproliferative activity against mouse CT26 cells after 72 hrs by CCK8 assay; format: functional, cell-based; conditions: CT26, 72 h; method in brief: as §1
Bos taurus = organism: Bos taurus; test: Inhibition of bovine MAP-rich tubulin polymerization at 10 uM measured every 1 min for 30 mins relative to control
Method in brief: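 Purified tubulin polymerization followed at 37 °C by absorbance at 340 nm, read every 1 min for 30 min. Test concentrations 2.5, 10 and 40 µM. CA-4 at 10 µM served as positive control and DMSO (1%, v/v) as vehicle. Polymerization is expressed relative to the vehicle group.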

SK-OV-3 [2] = test: Antimigratory activity against human SKOV3 cells assessed as number of migrated cells at 25 nM after 24 hrs by crystal violet staining based transwell migration assay (reference value: 49.3 to 50.7); format: functional
SK-OV-3 [3] = test: Antimigratory activity against human SKOV3 cells assessed as number of migrated cells at 50 nM after 24 hrs by crystal violet staining based transwell migration assay (reference value: 49.3 to 50.7); format: functional
SK-OV-3 [4] = test: Antimigratory activity against human SKOV3 cells assessed as wound closure at 80 nM after 24 hrs by microscopy based scratch wound assay (reference value: 79.5 +/- 2.8%); format: functional
SK-OV-3 [5] = test: Antimigratory activity against human SKOV3 cells assessed as wound closure at 160 nM after 24 hrs by microscopy based scratch wound assay (reference value: 79.5 +/- 2.8%); format: functional
SK-OV-3 [6] = test: Antimigratory activity against human SKOV3 cells assessed as number of migrated cells at 100 nM after 24 hrs by crystal violet staining based transwell migration assay (reference value: 49.3 to 50.7); format: functional

SMILES | IC50 (MDA-MB-231) | IC50 (SK-OV-3 [1]) | further results
COc1ccc(-c2cnn(C)c2-c2cc(OC)c(OC)c(OC)c2)cc1F | 57 nM | 66 nM | IC50 (A549): 187 nM; IC50 (MCF7): 113 nM; IC50 (HeLa): 112 nM; IC50 (CT26): 151 nM
COc1ccc(-c2c(-c3cc(OC)c(OC)c(OC)c3)nn(C)c2N)cc1F | 36400 nM | 31800 nM | 
COc1ccc(-c2cn(C)nc2-c2cc(OC)c(OC)c(OC)c2)cc1F | 41 nM | 55 nM | IC50 (A549): 141 nM; IC50 (MCF7): 37.2 nM; IC50 (HeLa): 28.8 nM; IC50 (CT26): 58.7 nM
COc1ccc(-c2cnn(C)c2-c2cc(OC)c(OC)c(OC)c2)cc1 | 74 nM | 69 nM | 
COc1cc(-c2nn(C(C)(C)C)c(N)c2-c2ccc(SC)cc2)cc(OC)c1OC | 20800 nM | 24200 nM | 
COc1ccc(-c2cn(C)nc2-c2cc(OC)c(OC)c(OC)c2)cc1 | 166 nM | 89 nM | 
COc1ccc(/C=C\c2cc(OC)c(OC)c(OC)c2)cc1O [COMBRETASTATIN A4] | 4.5 nM | 5.9 nM | inhibition (Bos taurus): Active; Activity (SK-OV-3 [2]): 26.3; IC50 (A549): 94.3 nM; Activity (SK-OV-3 [3]): 20.7; IC50 (MCF7): 39.1 nM; IC50 (HeLa): 14.2 nM; Activity (SK-OV-3 [4]): 41.9%; Activity (SK-OV-3 [5]): 29.2%; Activity (SK-OV-3 [6]): 18.3; IC50 (CT26): 45.1 nM
COc1cc(-c2nn(C)cc2-c2ccc(SC)cc2)cc(OC)c1OC | 307 nM | 155 nM | 
COc1ccc(-c2c(-c3cc(OC)c(OC)c(OC)c3)nn(C(C)(C)C)c2N)cc1F | 29500 nM | 16900 nM | 
COc1cc(-c2c(-c3ccc(SC)cc3)cnn2C)cc(OC)c1OC | 41 nM | 52 nM | 

The next lines start with results.

IC50 (MDA-MB-231) | IC50 (SK-OV-3 [1]) | SMILES | further results
33700 nM | 28900 nM | COc1ccc(-c2c(-c3cc(OC)c(OC)c(OC)c3)nn(-c3ccc(F)cc3)c2N)cc1 | 
22900 nM | 7370 nM | COc1cc(-c2nn(-c3ccc(F)cc3)c(N)c2-c2ccc(SC)cc2)cc(OC)c1OC | 
31300 nM | 40300 nM | COc1ccc(-c2c(-c3cc(OC)c(OC)c(OC)c3)nn(C(C)(C)C)c2N)cc1 | 
748 nM | 438 nM | COc1cc(-c2nn(C)c(N)c2-c2ccc(SC)cc2)cc(OC)c1OC | 
2010 nM | 1210 nM | CCOc1ccc(-c2c(-c3cc(OC)c(OC)c(OC)c3)nn(-c3ccc(OC)cc3)c2N)cc1 | 
31100 nM | 16300 nM | COc1ccc(-c2c(-c3cc(OC)c(OC)c(OC)c3)nn(C)c2N)cc1 | 
15900 nM | 19000 nM | COc1ccc(-c2c(-c3cc(OC)c(OC)c(OC)c3)nn(-c3ccc(OC)cc3)c2N)cc1 | 
72 nM | 43 nM | CCOc1ccc(-c2cnn(C)c2-c2cc(OC)c(OC)c(OC)c2)cc1 | IC50 (A549): 99 nM; IC50 (MCF7): 39.9 nM; IC50 (HeLa): 93.1 nM; IC50 (CT26): 165 nM
1660 nM | 2830 nM | CCOc1ccc(-c2c(-c3cc(OC)c(OC)c(OC)c3)nn(-c3ccc(F)cc3)c2N)cc1 | 
24600 nM | 33200 nM | COc1ccc(-c2c(-c3cc(OC)c(OC)c(OC)c3)nn(-c3ccc(F)cc3)c2N)cc1F | 
18400 nM | 14700 nM | COc1ccc(-n2nc(-c3cc(OC)c(OC)c(OC)c3)c(-c3ccc(OC)c(F)c3)c2N)cc1 | 
7050 nM | 14000 nM | COc1ccc(-n2nc(-c3cc(OC)c(OC)c(OC)c3)c(-c3ccc(SC)cc3)c2N)cc1 | 
2570 nM | 1120 nM | CCOc1ccc(-c2c(-c3cc(OC)c(OC)c(OC)c3)nn(C(C)(C)C)c2N)cc1 | 
490 nM | 338 nM | CCOc1ccc(-c2c(-c3cc(OC)c(OC)c(OC)c3)nn(C)c2N)cc1 | 
